G6PDH CS: inhibits Leuconostoc G6PDH, flagging false hits in G6PDH-based assays; AID 1020; Purified L. mesenteroides G6PDH, diaphorase/resazurin coupled fluorescence, 45 min; inhibition, % at 5 µM; hit rate 0.12% among 200,000; in the data active = inhibition above about 50%
PMI activator: activators of human phosphomannose isomerase; P34949; purified human PMI, coupled resazurin fluorescence, 20 min; active compounds read high; 1 = vehicle control, 0 substrate-free wells; activation factor at 20 µM; hit rate 0.005% among 190,000; AID 1214;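 active = activation factor of 2 or more at 20 µM, relative to plate controls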
Target sequence (P34949 whole entry, looked up): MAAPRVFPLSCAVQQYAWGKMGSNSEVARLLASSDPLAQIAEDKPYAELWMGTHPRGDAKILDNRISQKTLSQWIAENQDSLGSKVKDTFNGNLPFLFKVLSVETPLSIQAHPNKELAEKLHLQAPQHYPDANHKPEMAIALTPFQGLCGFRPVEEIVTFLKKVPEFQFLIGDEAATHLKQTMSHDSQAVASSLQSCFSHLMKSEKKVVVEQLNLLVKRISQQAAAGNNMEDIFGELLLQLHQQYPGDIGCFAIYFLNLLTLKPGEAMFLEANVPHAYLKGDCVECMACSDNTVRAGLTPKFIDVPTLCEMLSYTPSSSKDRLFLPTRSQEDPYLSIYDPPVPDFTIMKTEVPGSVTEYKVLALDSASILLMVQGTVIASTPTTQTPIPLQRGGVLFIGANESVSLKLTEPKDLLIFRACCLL
ROMK mod: modulators of human ROMK potassium channel | hit rate 2% among 130,000 | B-score at 10 µM | AID 1918 | P48048 | Tet-inducible ROMK, thallium flux fluorescence; actives lie on both sides;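 active = signal ratio slope over the read window, or its plate-corrected B-score, at least 3 SD from the plate mean, either direction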;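 also: B-score of the F/F0 ratio slope over 7 to 12 s after thallium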
Diaph act CS: diaphorase activation or chemical reduction counter-screen; hit rate 0.005% among 190,000; AID 1229; Diaphorase/resazurin coupled assay, resorufin fluorescence, 16 min; active compounds read high; 1 = vehicle wells, 0 = NADH-free wells; activation factor at 20 µM;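 active = diaphorase activity raised at least twofold by the compound at 20 µM; inactive = activation factor below 2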
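Material: Purified diaphorase enzyme from Clostridium kluyveri | Buffer or medium: 50 mM HEPES pH 7.4 with 4.542 mM MgCl2, 0.005% Tween 20 | Times: 16 min enzyme reaction, ambient temperature | Signal: Red resorufin fluorescence at 544/590 nm excitation/emission | Measure: Increased resorufin signal from activators or reducing compounds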
PMI act satM6P: activators of human phosphomannose isomerase at near-saturating mannose 6-phosphate; P34949; coupled PMI enzyme assay, resazurin fluorescence, 20 min; active compounds read high; 1 = untreated enzyme, 0 = substrate-free blank; activation factor at 20 µM; hit rate 0.34% among 190,000; AID 1216;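 active = activation factor of 2 or more at 20 µM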
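Test system – human PMI in coupled enzyme assay · Timing – 20 min incubation at room temperature · Detection – Diaphorase-driven resazurin-to-resorufin fluorescence, excitation 544, emission 590 nm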
Diaph inh CS: counter-screen for diaphorase-based assays: diaphorase inhibitors and chemical oxidizers | inhibition, % at 20 µM | hit rate 0.69% among 190,000 | diaphorase resazurin-to-resorufin fluorescence, NADH, 16 min; bacterial (C. kluyveri) enzyme, not human;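 active = primary screen inhibition at 20 µM above a set limit, cut at about 50% in these data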
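Assay system: diaphorase enzyme from Clostridium kluyveri. Quantity: enzyme working solution with 0.14 U/mL diaphorase. Schedule: reaction incubation of 16 min at room temperature. Technique: resorufin fluorescence, excitation 544 nm, emission 590 nm. Controls: No-NADH positive control and DMSO neutral control.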
ROMK hit retest: human ROMK channel modulation, retest confirmation; shares compounds with ROMK mod; ROMK thallium flux, fluorescence ratio; active compounds read low; normalized thallium flux (F/F0 slope) at 10 µM; hit rate 54% among 3,000;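 active = Flux at 10 µM at least 3 SD below or above vehicle control mean in one or both replicates; inconclusive = no clear call, values can overlap the other calls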
A number is an active result; – = inactive; ? = inconclusive; · = not tested or not shown. Hits are enriched below; roughly 2.2% of the tested compounds scored in any of these assays.

SMILES | G6PDH CS | PMI activator | ROMK mod | Diaph act CS | PMI act satM6P | Diaph inh CS | ROMK hit retest
Cc1noc(C)c1COC(=O)c1ccc2c(c1)OCO2 | – | – | – | – | – | – | ·
CC(=O)Nc1ccccc1OCC(=O)c1cc(C)n(Cc2cccs2)c1C | – | – | · | – | – | – | ·
O=C(c1ccccc1)c1ccc(OCCOCCN2CCN(Cc3ccccc3)CC2)cc1 | – | – | – | – | – | – | ·
CN(C(=O)CO/N=C/c1ccc(OC(F)F)cc1)C1CCS(=O)(=O)C1 (centres undefined) | – | – | -10 | – | – | – | –
COc1ccc(/C=C/C(=O)N(C)Cc2cccs2)cc1S(=O)(=O)N1CCOCC1 | – | – | – | – | – | – | ·
N#C/C(=C\c1ccc(-c2ccc(C(=O)O)cc2)o1)C(=O)NCC1CCCO1 (centres undefined) | – | – | – | – | – | – | ·
Cc1ccc(N=Nc2[nH]c3ccccc3c2O)cc1 | – | – | -4.8 | – | – | – | 0.056
CCN(c1ccccc1)S(=O)(=O)c1ccc(OC)c(OC)c1 | – | – | – | – | – | – | ·
O=c1[nH]c(C(F)(F)F)nc2c1nnn2Cc1ccccc1F | – | – | 3.4 | – | – | – | –
CCOc1ccccc1CN1CCN(Cc2ccc(C)o2)CC1CCO (centres undefined) | – | – | – | – | – | – | ·
CC1CCN(CCCCOc2ccc(Br)cc2)CC1 | – | – | – | – | – | – | ?
CCN(CC)S(=O)(=O)c1ccc(OC)c(NC(=O)CSc2cc(C)ccc2C)c1 | – | – | -3.2 | – | – | – | 0.057
N#C/C(=C(/O)CN1CCCCC1)c1nc(-c2ccc(Cl)cc2)cs1 | – | – | · | – | – | – | ·
O=C(COC(=O)c1ccc(NS(=O)(=O)c2cccs2)cc1O)NCc1ccccc1 | – | – | 3.6 | – | – | – | –
COc1ccc(/C=N/n2c(SC)nnc2-c2ccccc2)c(OC)c1OC | – | – | 3.4 | – | – | – | –
Fc1ccc(-c2nnc(SCc3cccnc3)o2)cc1 | – | – | – | – | – | – | ·
COc1ccc(C(=O)c2no[n+]([O-])c2C(=O)c2ccc(OC)cc2)cc1 | – | – | · | – | – | – | ?
CCC(C)NC(=O)CN(c1cc(C)cc(C)c1)S(=O)(=O)c1c(C)[nH]c(=O)[nH]c1=O (centres undefined) | · | · | – | · | · | · | ·
COc1ccc(-c2cc(C(F)(F)F)n3nc(C(=O)Nc4c(C)n(C)n(-c5ccccc5)c4=O)cc3n2)cc1 | – | · | – | · | · | · | ·
O=C(/C(=C/c1cccnc1)n1ccnc1)c1ccc(Cl)cc1Cl | · | · | -5.6 | · | · | · | 0.03
O=c1c2ccccc2sn1-c1ccccc1 | – | – | – | – | – | – | ·
Cc1ccc(/C(O)=C/c2nc3cc(C)ccc3oc2=O)cc1 | · | · | -2.37 | · | · | · | 0.0481
Cc1cccc(-n2c(C)cc(/C=N\NC(=O)c3ccco3)c2C)c1 | – | – | – | – | – | – | ·
Cc1scc2c1N(C(=O)CN1CCN(C)CC1)c1ccccc1NC2=O | – | – | 3.1 | – | – | – | –
Cn1c(=O)c2c(SCC(=O)N3CCCc4ccccc43)nc(C3CC3)nc2n(C)c1=O | – | – | · | – | – | – | –
SMILES | G6PDH CS | PMI activator | ROMK mod | Diaph act CS | PMI act satM6P | Diaph inh CS | ROMK hit retest
Cc1ccc(-c2cc(C(F)F)n3ncc(C(=O)N4CCN5CCCC5C4)c3n2)cc1 (centres undefined) | – | – | · | – | – | – | ·
Cc1ccc(-c2nnc(CSc3nnc(COc4ccccc4)n3-c3ccccc3)o2)cc1 | – | – | -3.5 | – | – | – | 0.053
CC(C)OP(=O)(OC(C)C)/C(C=O)=N\Nc1ccc([N+](=O)[O-])cc1 | · | · | – | · | · | · | ·
CCOc1cc(C(=O)Nc2ccc(N3CCOCC3)cc2)cc(Br)c1OC | – | – | 3.82 | – | – | – | –
COc1ccc(/C=C2/SC(c3ccc(C)cc3)=NC2=O)cc1OC | – | – | -3.2 | – | – | – | 0.053
O=C(/C=C/c1cn(CC(O)CN2CCOCC2)c2ccccc12)c1cccs1 (centres undefined) | · | · | · | · | · | · | 0.039
CC(C)OCCCNC(=O)c1ccc(NS(C)(=O)=O)cc1 | – | – | · | – | – | – | –
O=C(CCC1N=C2c3ccccc3N=C(SCc3ccc(F)cc3)N2C1=O)NCc1ccco1 (centres undefined) | – | – | – | – | – | – | ·
Cn1c(NC(=O)/C=C\c2ccccc2)cc(=O)n(C)c1=O | – | – | – | – | – | – | ·
CN(C)CCCNC(=O)/C(=C\c1ccc(-c2ccc(Br)cc2)o1)NC(=O)c1ccccc1 | – | – | -3.9 | – | – | – | 0.0539
CCOC(=O)c1c(-c2ccc(-c3ccccc3)cc2)csc1NC(=O)C1C2CCC(O2)C1C(=O)O (centres undefined) | – | – | · | – | – | – | 0.108
O=C(NNC1=Nc2cccc3cccc1c23)c1ccc(Br)cc1 | – | – | -3.4 | – | – | – | –
Cc1cc(NC(=O)CSCC(=O)N(c2cccc(Cl)c2)C(C(=O)NC2CCCCC2)c2ccc(O)c(O)c2)no1 (centres undefined) | – | – | -4.8 | – | – | – | 0.056
CCOC(=O)c1c(CSc2ccccc2)n(C)c2cc(Br)c(OCC(O)CNC(CO)(CO)CO)cc12 (centres undefined) | – | – | -5.19 | – | – | – | 0.0558
CN(C)c1nc(C=C(C#N)C#N)c(Cl)n1-c1ccc(F)cc1 | – | – | -3.9 | – | – | – | 0.059
CC(=O)c1cc2ccc(O)cc2oc1=O | · | · | -6.4 | · | · | · | 0.05
c1ccc2c(-c3cc(C4CCNCC4)[nH]n3)cccc2c1 | – | – | -4.4 | – | – | – | 0.064
Cn1c(=O)n(Cc2ccc(Br)cc2)c2ccccc21 | – | – | · | – | – | – | ·
CC1C(=NO)C(C)C(c2ccc(N(C)C)cc2)NC1c1ccc(N(C)C)cc1 (centres undefined) | – | – | -4.4 | – | – | – | 0.067
CC(C)(C)N1CC2(c3ccccc3)CN(C(C)(C)C)CC(c3ccccc3)(C1)C2=O | – | – | 3 | – | – | – | –
COc1cc(CC(=O)OCC(=O)Nc2sccc2C(N)=O)cc(OC)c1OC | – | – | – | – | – | – | 0.062
O=C(O)CCCNC(=O)c1ccccn1 | – | – | – | – | – | – | ·
CN(CC1CCOCC1)C(=O)CC1C(=O)NCCN1Cc1ccc(-c2ccccc2)cc1 (centres undefined) | – | – | -4.13 | – | – | – | –
Clc1cccc(-c2cc3nc4c(c(N5CCOCC5)n3n2)CCCC4)c1 | – | – | -3.9 | – | – | – | 0.064
COC(=O)c1sc2cc([N+](=O)[O-])cc(SCC(C)C)c2c1N | – | – | – | – | – | – | ·
O=C(Nc1ccc(O)c(-c2nc3ccccc3o2)c1)C1(c2ccc(Br)cc2)CCCC1 | – | – | · | – | – | – | –
CN(C)c1ccc(CNC(=O)C2CCC(CNc3c(N4CCCCC4)c(=O)c3=O)CC2)cc1 (centres undefined) | · | · | – | · | · | · | ·
CCN(CC)c1ccc(/C=C2\C(=O)N(c3ccc([N+](=O)[O-])cc3)N=C2N2CCOCC2)cc1 | · | · | – | · | · | · | ·
Cc1ccccc1C(=O)NC(CC(C)C)C(=O)OCC(=O)c1c(N)n(C)c(=O)n(C)c1=O (centres undefined) | – | – | – | – | – | – | ·

Compound activity as filed in PubChem BioAssay.
